Data on one molecule can be found in ChEMBL document CHEMBL3525945, “Metabolic switching of BILR 355 in the presence of ritonavir. II. Uncovering novel contributions by gut bacteria and aldehyde oxidase” (Drug Metab Dispos, 2012).

The target of one data set is Cytochrome P450 2D6 (Homo sapiens, UniProt P10635). As to the kind of experiment: Activity at recombinant CYP2D6 (unknown origin) expressed in baculovirus-infected insect cells assessed as enzyme-mediated drug depletion at 1 to 10 uM by LC-MS/MS analysis in presence of NADPH. In kind it is ADME. An outline of the steps:
(§1)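 BILR 402 (1 or 10 μM) with baculovirus/insect-cell recombinant CYPs, levels scaled to average liver content (1A2 2, 2A6 1, 2B6 0.1, 2C9 1.5, 2C19 1.5, 2D6 0.3, 3A4 5 pmol/mL). Buffer 0.1 M potassium phosphate, 5 mM MgCl2, pH 7.4; 2.5 mM NADPH; 37 °C. Non-transfected insect microsomes served as controls. Aliquots taken 0.5–30 min and acetonitrile-quenched; depletion measured by LC-MS/MS with isotope-labelled internal standard.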

In a further data set the test system is Liver cytosol. As to the kind of experiment: Drug metabolism in human liver cytosol assessed as BILR355 formation at 10 uM by LC-MS/MS analysis. In kind it is ADME, tissue-based. The procedure, abridged:
(§2)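 BILR 402 (10 μM final) was incubated with human liver S9 or cytosol (1 mg/mL protein) in 0.05 M potassium phosphate pH 7.4 at 37 °C. Runs were done with or without 2.5 mM NADPH. Samples at 10, 20, 30 and 60 min were quenched in nevirapine/acetonitrile, filtered and analysed by LC-MS/MS; duplicate.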

For the next data set, the target named is T1, Aldehyde oxidase (Homo sapiens, UniProt Q06278).
T1 sequence (Q06278 whole entry): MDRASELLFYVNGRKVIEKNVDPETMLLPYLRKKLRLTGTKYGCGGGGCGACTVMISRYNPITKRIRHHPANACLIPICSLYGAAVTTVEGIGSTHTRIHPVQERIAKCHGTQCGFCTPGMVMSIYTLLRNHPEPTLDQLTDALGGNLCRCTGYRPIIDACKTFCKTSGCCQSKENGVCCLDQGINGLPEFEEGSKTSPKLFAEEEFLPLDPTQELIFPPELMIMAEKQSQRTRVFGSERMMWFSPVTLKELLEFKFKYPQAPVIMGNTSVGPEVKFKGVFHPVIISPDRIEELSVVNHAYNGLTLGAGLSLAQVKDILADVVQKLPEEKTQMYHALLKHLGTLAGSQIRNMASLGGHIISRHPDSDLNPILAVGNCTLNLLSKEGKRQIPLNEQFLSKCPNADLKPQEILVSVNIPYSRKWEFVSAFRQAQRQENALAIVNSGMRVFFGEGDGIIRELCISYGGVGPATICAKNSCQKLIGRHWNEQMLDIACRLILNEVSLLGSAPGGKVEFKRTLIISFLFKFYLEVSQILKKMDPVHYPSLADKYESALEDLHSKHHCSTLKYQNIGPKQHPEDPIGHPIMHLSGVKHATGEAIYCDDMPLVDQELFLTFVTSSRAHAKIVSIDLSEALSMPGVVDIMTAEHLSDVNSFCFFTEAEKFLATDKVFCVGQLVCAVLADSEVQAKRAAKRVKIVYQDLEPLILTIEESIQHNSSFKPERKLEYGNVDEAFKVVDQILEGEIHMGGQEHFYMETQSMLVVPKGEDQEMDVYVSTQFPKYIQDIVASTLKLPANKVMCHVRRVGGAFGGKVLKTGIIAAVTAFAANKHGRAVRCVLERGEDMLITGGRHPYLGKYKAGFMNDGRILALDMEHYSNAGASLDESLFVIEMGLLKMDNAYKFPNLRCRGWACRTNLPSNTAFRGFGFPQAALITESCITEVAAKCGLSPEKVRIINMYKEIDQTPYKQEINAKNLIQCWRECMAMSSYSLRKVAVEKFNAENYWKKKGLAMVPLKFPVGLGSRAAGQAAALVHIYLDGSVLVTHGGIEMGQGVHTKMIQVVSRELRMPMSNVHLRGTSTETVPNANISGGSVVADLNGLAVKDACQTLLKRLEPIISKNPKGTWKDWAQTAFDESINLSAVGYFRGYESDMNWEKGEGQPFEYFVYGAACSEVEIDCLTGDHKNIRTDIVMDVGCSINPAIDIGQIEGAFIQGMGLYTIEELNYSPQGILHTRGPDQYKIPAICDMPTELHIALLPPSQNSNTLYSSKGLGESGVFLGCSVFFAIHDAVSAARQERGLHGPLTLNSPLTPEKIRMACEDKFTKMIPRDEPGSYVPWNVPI
As to the kind of experiment: Drug metabolism in human liver cytosol assessed as intrinsic clearance for high affinity low capacity site aldehyde-oxidase-mediated BILR516 metabolite formation measured per mg protein after 10 mins by Eadie-Hofstee plot analysis. In kind it is ADME, tissue-based. An outline of the steps:
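Human liver cytosol (0.1 mg/mL) was incubated with BILR 402 at 12 concentrations, 0.061–125 μM, for 10 min at 37 °C in 0.05 M potassium phosphate pH 7.4 without NADPH, within the linear range for protein and time. […] Apparent Km and Vmax were derived from the kinetic data.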

Data set [1] is described as follows: Drug metabolism in human liver S9 fraction assessed as BILR355 formation at 10 uM by LC-MS/MS analysis in presence of NADPH. In kind it is ADME, subcellular. Particulars: s9, 10 µM. An outline of the steps:
as §2

The next data set concerns the target T2, Cytochrome P450 1A2 (Homo sapiens, UniProt P05177).
T2 sequence (P05177 whole entry): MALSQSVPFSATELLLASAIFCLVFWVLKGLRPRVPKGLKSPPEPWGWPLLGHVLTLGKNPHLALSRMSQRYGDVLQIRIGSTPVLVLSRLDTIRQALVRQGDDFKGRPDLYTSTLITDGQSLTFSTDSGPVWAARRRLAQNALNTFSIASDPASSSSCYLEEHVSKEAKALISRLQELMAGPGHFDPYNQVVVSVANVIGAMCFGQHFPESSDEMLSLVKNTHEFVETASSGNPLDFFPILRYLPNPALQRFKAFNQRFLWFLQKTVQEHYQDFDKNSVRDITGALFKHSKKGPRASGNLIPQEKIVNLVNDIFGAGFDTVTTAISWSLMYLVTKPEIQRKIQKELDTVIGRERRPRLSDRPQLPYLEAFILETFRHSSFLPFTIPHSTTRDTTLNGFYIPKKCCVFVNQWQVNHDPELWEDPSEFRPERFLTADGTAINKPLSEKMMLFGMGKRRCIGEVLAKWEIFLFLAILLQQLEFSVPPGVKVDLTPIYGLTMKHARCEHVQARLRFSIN
As to the kind of experiment: Activity at recombinant CYP1A2 (unknown origin) expressed in baculovirus-infected insect cells assessed as enzyme-mediated drug depletion at 1 to 10 uM by LC-MS/MS analysis in presence of NADPH. The data set is classed as ADME. The procedure, abridged:
as §1

Another data set has as its target Cytochrome P450 3A4 (Homo sapiens, UniProt P08684). As to the kind of experiment: Activity at recombinant CYP3A4 (unknown origin) expressed in baculovirus-infected insect cells assessed as enzyme-mediated drug depletion by measuring compound level at 1 uM after 4 mins by LC-MS/MS analysis in presence of NADPH. The data set is classed as ADME. The procedure, abridged: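 rCYP3A4 (5 pmol/mL) incubated with BILR 402 at 1 or 10 μM in 0.1 M potassium phosphate/5 mM MgCl2, pH 7.4, with NADPH at 37 °C. Remaining BILR 402 and BILR 355 formed were read at 4 min by LC-MS/MS against a labelled internal standard.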

Cytochrome P450 2D6, sequence (P10635 whole entry): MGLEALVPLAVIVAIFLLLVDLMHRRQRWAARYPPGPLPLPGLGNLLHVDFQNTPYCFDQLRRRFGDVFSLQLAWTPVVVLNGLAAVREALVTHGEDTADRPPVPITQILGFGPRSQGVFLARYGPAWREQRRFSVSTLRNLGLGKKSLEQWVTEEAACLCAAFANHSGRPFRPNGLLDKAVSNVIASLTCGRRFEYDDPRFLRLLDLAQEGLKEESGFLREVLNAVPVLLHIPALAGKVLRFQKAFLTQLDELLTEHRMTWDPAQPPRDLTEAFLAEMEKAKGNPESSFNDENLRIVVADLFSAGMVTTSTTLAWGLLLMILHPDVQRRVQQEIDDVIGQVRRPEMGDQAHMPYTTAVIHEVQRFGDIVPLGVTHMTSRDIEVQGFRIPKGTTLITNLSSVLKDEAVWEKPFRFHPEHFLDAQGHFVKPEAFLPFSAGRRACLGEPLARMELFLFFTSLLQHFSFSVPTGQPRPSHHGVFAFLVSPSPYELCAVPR
Cytochrome P450 3A4, sequence (P08684 whole entry): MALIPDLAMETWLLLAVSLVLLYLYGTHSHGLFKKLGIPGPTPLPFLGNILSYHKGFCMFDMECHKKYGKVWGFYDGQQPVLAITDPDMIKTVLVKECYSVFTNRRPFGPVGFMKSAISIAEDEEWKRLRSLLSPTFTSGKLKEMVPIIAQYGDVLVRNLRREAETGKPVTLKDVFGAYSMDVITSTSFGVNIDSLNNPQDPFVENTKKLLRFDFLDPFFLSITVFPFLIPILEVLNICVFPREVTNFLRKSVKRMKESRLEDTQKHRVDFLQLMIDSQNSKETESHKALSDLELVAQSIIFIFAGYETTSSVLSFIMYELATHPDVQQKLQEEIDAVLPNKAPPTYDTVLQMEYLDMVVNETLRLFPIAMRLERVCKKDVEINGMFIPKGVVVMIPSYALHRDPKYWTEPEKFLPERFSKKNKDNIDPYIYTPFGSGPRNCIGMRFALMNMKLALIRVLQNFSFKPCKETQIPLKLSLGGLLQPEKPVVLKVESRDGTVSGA

Regarding `CCN1c2ncc(CCOc3ccnc4ccccc34)cc2C(=O)N(C)c2cccnc21`, the Drug metabolism result is “metabolite_not_detected” on Cytochrome P450 2D6; “metabolite_not_detected” in the data set on Liver cytosol; “metabolite_detected” in data set [1]; “metabolite_not_detected” on Cytochrome P450 1A2; 0.25 µM on Cytochrome P450 3A4. For the same molecule, at Aldehyde oxidase, the CLHH turned out to be 437 µL/min/mg.
